Data from ChEMBL document CHEMBL1287768, “Synthesis and pharmacological characterization of 5-phenyl-2-[2-(1-piperidinylcarbonyl)phenyl]-2,3-dihydro-1H-pyrrolo[1,2-c]imidazol-1-ones: a new class of Neuropeptide S antagonists” (Bioorg Med Chem Lett, 2010).

Assays:
Neuropeptide S receptor = target: T1, Neuropeptide S receptor (Homo sapiens, UniProt Q6W5P4); test: Antagonist activity at human recombinant GPR154 receptor expressed in HEK293 cells assessed as inhibition of neuropeptide S-induced increase of intracellular calcium level by FLIPR assay; format: functional, cell-based
T1 sequence (Q6W5P4 whole entry): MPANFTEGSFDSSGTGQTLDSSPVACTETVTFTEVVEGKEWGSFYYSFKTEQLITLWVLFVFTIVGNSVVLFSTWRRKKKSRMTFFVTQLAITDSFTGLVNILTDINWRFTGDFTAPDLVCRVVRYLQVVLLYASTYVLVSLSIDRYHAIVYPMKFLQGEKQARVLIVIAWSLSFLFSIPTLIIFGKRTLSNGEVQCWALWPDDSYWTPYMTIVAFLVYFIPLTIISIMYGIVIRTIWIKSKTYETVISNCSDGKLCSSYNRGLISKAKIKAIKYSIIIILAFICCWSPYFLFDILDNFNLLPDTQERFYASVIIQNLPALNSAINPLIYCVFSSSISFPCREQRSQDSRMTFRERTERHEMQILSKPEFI
Summary of the method: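 Transient expression of human GPR154 in HEK293; cells seeded 18.000/well, 24 h at 37 °C, 5% CO₂. Fluo-4-AM loading 1 h at 37 °C, HBSS wash. Calcium rise evoked by EC₈₀ Neuropeptide S, read by FLIPR; response normalised to 30 nM NPS maximum (max minus min RFU); pIC₅₀ by nonlinear regression.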

[1] = Half life in rat at 1 mg/kg, po; format: ADME, organism-based; parameters: dose 1 mg/kg, route oral; details: in vivo
Summary of the method: (§1)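 Rat, single oral 1 mg/kg in 5% DMSO + 0.5% HPMC in water; blood sampled for clearance, half-life, distribution volume and oral bioavailability.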

Cytochrome P450 1A2 = target: T2, Cytochrome P450 1A2 (Homo sapiens, UniProt P05177); test: Inhibition of CYP1A2; format: ADME
T2 sequence (P05177 whole entry): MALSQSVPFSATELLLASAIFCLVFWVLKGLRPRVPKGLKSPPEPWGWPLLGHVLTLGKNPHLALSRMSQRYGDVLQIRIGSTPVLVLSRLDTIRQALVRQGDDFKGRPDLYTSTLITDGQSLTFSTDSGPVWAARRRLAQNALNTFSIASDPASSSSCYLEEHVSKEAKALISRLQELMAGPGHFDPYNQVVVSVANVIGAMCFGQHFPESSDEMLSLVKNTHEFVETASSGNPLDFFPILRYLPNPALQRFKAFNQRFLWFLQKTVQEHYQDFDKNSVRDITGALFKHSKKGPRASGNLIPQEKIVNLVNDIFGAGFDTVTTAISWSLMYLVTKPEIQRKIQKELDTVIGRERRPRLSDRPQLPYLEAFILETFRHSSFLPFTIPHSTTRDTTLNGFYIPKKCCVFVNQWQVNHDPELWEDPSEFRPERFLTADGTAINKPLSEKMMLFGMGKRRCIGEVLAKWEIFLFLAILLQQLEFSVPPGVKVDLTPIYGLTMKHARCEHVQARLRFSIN

Cytochrome P450 3A4 = Cytochrome P450 3A4 (Homo sapiens, UniProt P08684); test: Inhibition of CYP3A4; format: ADME
Cytochrome P450 2C19 = Cytochrome P450 2C19 (Homo sapiens, UniProt P33261); test: Inhibition of CYP2C19; format: ADME
[2] = Ratio of drug level in brain to blood in rat at 1 mg/kg, po; format: ADME, organism-based; parameters: dose 1 mg/kg, route oral
Summary of the method: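 Rats received a single oral dose of 1 mg/kg, formulated in 5% DMSO + 0.5% HPMC in water. Drug levels were measured in blood and brain, and the brain/blood ratio was calculated from them. The work followed European directive 86/609/EEC.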

[3] = Bioavailability in rat at 1 mg/kg, po; format: ADME, organism-based; details: in vivo; summary of the method: as §1
Liver microsomes [4] = test: Intrinsic clearance in rat liver microsomes assessed per gram of protein; format: ADME, Microsome
[5] = Clearance in rat blood at 1 mg/kg, po; format: ADME, organism-based; parameters: dose 1 mg/kg, route oral; summary of the method: as §1
Rattus norvegicus = test: Volume of distribution in rat at 1 mg/kg, po; format: ADME, organism-based; parameters: dose 1 mg/kg, route oral; details: in vivo; summary of the method: as §1
Cytochrome P450 2C9 = Cytochrome P450 2C9 (Homo sapiens, UniProt P11712); test: Inhibition of CYP2C9; format: ADME
Cytochrome P450 2D6 = Cytochrome P450 2D6 (Homo sapiens, UniProt P10635); test: Inhibition of CYP2D6; format: ADME
Liver microsomes [6] = test: Intrinsic clearance in human liver microsomes assessed per gram of protein; format: ADME, Microsome

Chain of Cytochrome P450 2D6 (P10635 whole entry): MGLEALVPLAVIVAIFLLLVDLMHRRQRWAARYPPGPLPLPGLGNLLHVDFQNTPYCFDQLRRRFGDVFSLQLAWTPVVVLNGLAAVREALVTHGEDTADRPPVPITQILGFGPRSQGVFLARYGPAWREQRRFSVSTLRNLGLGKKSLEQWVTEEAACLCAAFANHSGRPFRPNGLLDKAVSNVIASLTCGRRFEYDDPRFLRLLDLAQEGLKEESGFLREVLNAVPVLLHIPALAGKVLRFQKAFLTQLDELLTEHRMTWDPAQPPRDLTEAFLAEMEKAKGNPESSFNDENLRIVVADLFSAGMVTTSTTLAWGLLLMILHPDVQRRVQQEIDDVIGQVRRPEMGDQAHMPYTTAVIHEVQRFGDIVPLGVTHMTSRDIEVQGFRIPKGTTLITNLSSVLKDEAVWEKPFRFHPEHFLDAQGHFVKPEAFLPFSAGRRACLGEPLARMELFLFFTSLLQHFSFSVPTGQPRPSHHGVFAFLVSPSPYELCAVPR
Chain of Cytochrome P450 2C19 (P33261 whole entry): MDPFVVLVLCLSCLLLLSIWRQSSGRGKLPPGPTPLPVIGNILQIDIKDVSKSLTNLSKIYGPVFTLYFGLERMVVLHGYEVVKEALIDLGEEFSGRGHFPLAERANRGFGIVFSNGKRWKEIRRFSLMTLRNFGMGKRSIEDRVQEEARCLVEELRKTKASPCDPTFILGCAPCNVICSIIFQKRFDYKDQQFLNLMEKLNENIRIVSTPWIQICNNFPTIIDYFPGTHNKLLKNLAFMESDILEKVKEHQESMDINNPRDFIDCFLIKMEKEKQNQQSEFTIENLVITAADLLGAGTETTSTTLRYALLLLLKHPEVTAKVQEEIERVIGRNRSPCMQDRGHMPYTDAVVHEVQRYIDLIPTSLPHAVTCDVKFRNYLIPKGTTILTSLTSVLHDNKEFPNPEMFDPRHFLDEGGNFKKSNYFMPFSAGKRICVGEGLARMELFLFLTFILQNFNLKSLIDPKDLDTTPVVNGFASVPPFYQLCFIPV
Chain of Cytochrome P450 3A4 (P08684 whole entry): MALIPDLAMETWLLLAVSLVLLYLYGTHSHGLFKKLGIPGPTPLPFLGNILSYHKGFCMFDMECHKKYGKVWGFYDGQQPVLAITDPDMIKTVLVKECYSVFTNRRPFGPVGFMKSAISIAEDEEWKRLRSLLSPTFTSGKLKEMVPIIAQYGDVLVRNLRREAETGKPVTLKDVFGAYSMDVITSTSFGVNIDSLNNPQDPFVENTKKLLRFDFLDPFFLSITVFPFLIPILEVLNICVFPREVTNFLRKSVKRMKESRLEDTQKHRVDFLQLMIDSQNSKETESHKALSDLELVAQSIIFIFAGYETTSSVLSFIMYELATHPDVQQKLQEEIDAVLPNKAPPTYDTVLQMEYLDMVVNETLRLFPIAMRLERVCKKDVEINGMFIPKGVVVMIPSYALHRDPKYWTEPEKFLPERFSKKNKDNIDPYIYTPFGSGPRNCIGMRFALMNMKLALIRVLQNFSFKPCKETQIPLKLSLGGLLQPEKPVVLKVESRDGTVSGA
Chain of Cytochrome P450 2C9 (P11712 whole entry): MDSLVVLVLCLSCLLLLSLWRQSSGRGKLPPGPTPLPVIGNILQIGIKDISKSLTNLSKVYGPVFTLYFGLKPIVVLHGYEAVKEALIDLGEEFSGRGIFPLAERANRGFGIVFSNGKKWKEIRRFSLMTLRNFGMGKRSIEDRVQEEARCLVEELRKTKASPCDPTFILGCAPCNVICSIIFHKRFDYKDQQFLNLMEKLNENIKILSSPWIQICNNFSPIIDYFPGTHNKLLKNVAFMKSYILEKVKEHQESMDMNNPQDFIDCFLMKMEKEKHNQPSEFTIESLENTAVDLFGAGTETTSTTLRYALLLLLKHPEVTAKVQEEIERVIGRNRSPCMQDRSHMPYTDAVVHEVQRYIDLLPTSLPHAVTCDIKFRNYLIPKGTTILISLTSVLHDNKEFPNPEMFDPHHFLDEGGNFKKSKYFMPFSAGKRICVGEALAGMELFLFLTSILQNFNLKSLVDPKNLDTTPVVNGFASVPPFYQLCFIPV

With O=C(Nc1ccccc1C(=O)N1CCCCC1)c1ccc(-c2ccccc2)o1 the IC50 (Neuropeptide S receptor) was 31.6 nM.
With O=C(Nc1ccccc1C(=O)N1CCCCC1)c1cccc(-c2ccccc2)n1 the IC50 (Neuropeptide S receptor) was 20 nM.
In the case of O=C(Nc1ccccc1C(=O)N1CCCCC1)c1ccc(-c2ccccc2)s1, the IC50 (Neuropeptide S receptor) is reported as 794 nM.
For O=C(Nc1ccccc1C(=O)N1CCCCC1)c1cccc(-c2ccccc2)c1, the IC50 (Neuropeptide S receptor) was 251 nM.
Compound O=C(Nc1ccccc1C(=O)N1CCCCC1)c1ccc(-c2ccccc2)[nH]1 has an IC50 (Neuropeptide S receptor) of over 5010 nM.
O=C(c1ccccc1N1CCCn2c(ccc2-c2ccccc2)C1=O)N1CCCCC1 showed an IC50 (Neuropeptide S receptor) of over 5010 nM.
Compound O=C(c1ccccc1N1CCn2c(ccc2-c2ccccc2)C1=O)N1CCCCC1 has an IC50 (Neuropeptide S receptor) of over 5010 nM.
For O=C(c1ccccc1N1Cn2c(ccc2-c2ccccc2)C1=O)N1CCCCC1, the half-life [1] was 42 min, the IC50 (Cytochrome P450 1A2) was over 5000 nM and the IC50 (Cytochrome P450 3A4) was over 5000 nM. The IC50 (Cytochrome P450 2C19) was over 5000 nM, the Kp [2] was 0.3 and the IC50 (Neuropeptide S receptor) was 10 nM. The bioavailability [3] was 1%, the CL (Liver microsomes [4]) was 26.3 mL/min/g and the CL/F [5] was 69 mL/min/kg. The Vd (Rattus norvegicus) was 2.4 L/kg, the IC50 (Cytochrome P450 2C9) was over 5000 nM and the IC50 (Cytochrome P450 2D6) was over 5000 nM. It also gave a CL (Liver microsomes [6]) of 6.9 mL/min/g.
Work on O=C(NCc1ccccc1)N1CCN2C(=O)OC(c3ccccc3)(c3ccccc3)C2C1 (stereo unspecified) yielded an IC50 (Neuropeptide S receptor) of 2 nM.
